Test results: article PMC11439047 (Nature Communications, 2024)
Residue numbers refer to the chain shown, from its start.

What was measured:
P2X1 receptor D170A = biological target: T1, P2X1 receptor D170A (Homo sapiens, UniProt P51575, D170A); assay: Saturation radioligand binding with [3H]-α,β-methylene ATP
T1 sequence (P51575 1-399 D170A): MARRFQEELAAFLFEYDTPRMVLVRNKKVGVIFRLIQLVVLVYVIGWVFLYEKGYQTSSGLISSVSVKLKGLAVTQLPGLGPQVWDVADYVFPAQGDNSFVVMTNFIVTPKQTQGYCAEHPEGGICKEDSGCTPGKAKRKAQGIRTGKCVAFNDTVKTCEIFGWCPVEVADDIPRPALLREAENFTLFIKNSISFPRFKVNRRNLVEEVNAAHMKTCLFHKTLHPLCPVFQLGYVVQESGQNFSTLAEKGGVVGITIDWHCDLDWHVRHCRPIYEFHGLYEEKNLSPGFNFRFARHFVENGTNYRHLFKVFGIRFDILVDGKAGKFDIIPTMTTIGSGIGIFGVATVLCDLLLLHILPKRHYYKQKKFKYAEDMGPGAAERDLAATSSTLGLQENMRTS

P2X1 receptor E282A = biological target: T2, P2X1 receptor E282A (Homo sapiens, UniProt P51575, E282A); assay: Saturation radioligand binding with [3H]-α,β-methylene ATP
T2 sequence (P51575 1-399 E282A): T1 sequence (P51575 1-399 D170A) with A170D, E282A
In short: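 Whole HEK293 Flp-In T-REx cells stably expressing receptor, tetracycline-induced (150 ng/ml, 2 days), 15,000 cells/well, washed in HEPES binding buffer pH 7.4 with Ca2+/Mg2+. Increasing [3H]-α,β-methylene ATP added, 3 h room temperature with gentle agitation; non-specific binding with 10 μM ATP. Ice-cold 0.9% NaCl washes, scintillation counting (CCPM). Specific binding fitted one-site; values above 300 nM termed not defined.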

P2X1 receptor M214A = biological target: T3, P2X1 receptor M214A (Homo sapiens, UniProt P51575, M214A); assay: Calcium ion influx assay; type: cell-based
T3 sequence (P51575 1-399 M214A): T1 sequence (P51575 1-399 D170A) with A170D, M214A

WT-P2X1 receptor = biological target: T4, WT-P2X1 receptor (Homo sapiens, UniProt P51575); assay: Calcium ion influx assay; type: cell-based; conditions: read-out: potency; WT-P2X1, Fig. 4B
T4 sequence (P51575 1-399): T1 sequence (P51575 1-399 D170A) with A170D

## Nc1ncnc2c1ncn2[C@@H]1O[C@H](COP(=O)(O)CP(=O)(O)OP(=O)(O)O)[C@@H](O)[C@H]1O [α,β-methylene ATP]
P2X1 receptor D170A
  binding affinity compared to WT-P2X1: beyond the threshold that could be accurately measured
P2X1 receptor E282A
  binding affinity compared to WT-P2X1: similar
P2X1 receptor M214A
  fold decrease in potency compared to WT-P2X1: 7 fold
P2X1 receptor M214A; maximal α,β-methylene ATP
  desensitisation rate compared to WT-P2X1: significantly slowed the desensitisation rate
WT-P2X1 receptor
  EC50: 0.099 µM
